Activity calls are given as the source filed them. The calls are words filed in the database; no cut-off is given here.
Assays:
[1] = target: T1, Amine oxidase [flavin-containing] B (Homo sapiens, UniProt P27338)
T1 sequence (P27338 whole entry): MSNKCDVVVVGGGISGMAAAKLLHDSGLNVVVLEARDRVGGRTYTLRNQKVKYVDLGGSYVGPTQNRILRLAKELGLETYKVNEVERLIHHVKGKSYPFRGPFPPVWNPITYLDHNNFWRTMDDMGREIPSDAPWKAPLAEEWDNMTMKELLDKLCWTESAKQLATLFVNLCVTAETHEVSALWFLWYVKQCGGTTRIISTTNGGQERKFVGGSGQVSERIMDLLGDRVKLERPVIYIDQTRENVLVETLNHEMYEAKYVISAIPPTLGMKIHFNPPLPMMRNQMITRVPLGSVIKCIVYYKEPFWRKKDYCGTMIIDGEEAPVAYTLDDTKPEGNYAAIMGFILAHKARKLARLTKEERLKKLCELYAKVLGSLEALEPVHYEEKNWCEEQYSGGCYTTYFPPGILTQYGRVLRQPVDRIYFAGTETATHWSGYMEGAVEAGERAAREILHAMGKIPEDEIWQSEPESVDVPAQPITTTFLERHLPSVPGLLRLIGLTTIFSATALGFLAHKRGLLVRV

[2] = target: T2, Amine oxidase [flavin-containing] A (Homo sapiens, UniProt P21397); experiment: Inhibition of human recombinant MAOA at 100 uM using p-tyramine as substrate incubated for 15 mins by fluorimetric method; conditions: 0.25 h
T2 sequence (P21397 whole entry): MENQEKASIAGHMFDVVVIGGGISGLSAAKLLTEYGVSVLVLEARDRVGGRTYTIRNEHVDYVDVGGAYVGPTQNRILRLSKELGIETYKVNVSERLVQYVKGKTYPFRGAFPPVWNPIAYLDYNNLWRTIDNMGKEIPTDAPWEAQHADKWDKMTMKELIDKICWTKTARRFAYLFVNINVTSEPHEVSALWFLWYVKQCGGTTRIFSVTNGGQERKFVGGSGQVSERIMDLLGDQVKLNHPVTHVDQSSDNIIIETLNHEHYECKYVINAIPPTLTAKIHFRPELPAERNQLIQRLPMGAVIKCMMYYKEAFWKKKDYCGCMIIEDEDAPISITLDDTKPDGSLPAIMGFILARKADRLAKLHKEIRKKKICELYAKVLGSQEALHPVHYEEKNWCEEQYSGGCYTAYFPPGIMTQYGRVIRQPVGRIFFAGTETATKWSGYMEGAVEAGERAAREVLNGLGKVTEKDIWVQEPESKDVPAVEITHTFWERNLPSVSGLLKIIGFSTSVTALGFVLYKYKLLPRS
Method in brief: (§1)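 Recombinant hMAO-A or hMAO-B (baculovirus-infected BTI insect cells), amount set to oxidize 165 pmol p-tyramine/min, preincubated with compound 15 min at 37 °C. Reaction started with Amplex Red, 1 U/mL horseradish peroxidase and 1 mM p-tyramine. Resorufin fluorescence read at 37 °C (ex 545/em 590 nm), minus enzyme-free phosphate-buffer background.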

Cholinesterase [3] = target: T3, Cholinesterase (Homo sapiens, UniProt P06276); experiment: Inhibition of human serum BuChE using butyrylthiocholine as substrate preincubated for 5 mins followed by substrate addition measured for 5 mins by Ellman's method
T3 sequence (P06276 whole entry): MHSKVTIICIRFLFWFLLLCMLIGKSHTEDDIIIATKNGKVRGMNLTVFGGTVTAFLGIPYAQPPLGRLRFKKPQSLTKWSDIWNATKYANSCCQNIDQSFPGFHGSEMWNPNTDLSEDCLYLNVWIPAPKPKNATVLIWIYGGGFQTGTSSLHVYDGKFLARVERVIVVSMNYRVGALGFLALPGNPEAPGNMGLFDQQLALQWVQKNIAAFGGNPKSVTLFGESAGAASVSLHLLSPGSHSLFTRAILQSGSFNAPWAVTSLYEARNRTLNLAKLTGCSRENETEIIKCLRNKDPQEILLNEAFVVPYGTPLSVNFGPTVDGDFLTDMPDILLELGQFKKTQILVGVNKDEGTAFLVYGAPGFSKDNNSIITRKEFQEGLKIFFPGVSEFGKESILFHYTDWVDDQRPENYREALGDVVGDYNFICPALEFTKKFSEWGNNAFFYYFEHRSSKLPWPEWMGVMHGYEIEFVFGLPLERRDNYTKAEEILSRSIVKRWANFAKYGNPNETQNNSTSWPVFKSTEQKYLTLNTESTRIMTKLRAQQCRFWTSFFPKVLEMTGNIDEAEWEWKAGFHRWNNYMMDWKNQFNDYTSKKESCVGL
Method in brief: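 Spectrophotometric Ellman assay with butyrylcholinesterase from human serum, with donepezil as reference. IC50 is reported in µM as mean ± SEM, n = 5.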

Acetylcholinesterase [4] = target: T4, Acetylcholinesterase (Homo sapiens, UniProt P22303); experiment: Inhibition of human recombinant AChE using acetylthiocholine iodide as substrate preincubated for 5 mins followed by substrate addition measured for 5 mins by Ellman's method
T4 sequence (P22303 whole entry): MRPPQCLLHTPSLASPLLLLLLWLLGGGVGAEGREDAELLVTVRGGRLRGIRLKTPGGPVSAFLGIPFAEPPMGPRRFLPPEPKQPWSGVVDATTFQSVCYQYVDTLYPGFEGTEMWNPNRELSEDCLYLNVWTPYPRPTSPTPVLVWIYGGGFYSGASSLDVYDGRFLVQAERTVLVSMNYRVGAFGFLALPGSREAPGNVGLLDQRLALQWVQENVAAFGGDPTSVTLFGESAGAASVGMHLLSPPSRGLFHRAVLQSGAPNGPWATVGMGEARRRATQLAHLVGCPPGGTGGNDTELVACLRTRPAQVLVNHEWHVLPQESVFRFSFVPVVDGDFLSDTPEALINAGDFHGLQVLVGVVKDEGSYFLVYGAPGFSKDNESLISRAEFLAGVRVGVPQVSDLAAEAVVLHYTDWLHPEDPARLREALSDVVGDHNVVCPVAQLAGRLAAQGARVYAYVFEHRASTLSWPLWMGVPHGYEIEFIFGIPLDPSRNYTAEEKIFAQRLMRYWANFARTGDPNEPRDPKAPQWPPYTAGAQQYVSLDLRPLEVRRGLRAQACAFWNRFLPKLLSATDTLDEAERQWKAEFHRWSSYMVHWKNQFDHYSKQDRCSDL

[5] = target: T1, Amine oxidase [flavin-containing] B; experiment: Inhibition of human recombinant MAOB at 100 uM using p-tyramine as substrate incubated for 15 mins by fluorimetric method; conditions: 0.25 h
Method in brief: as §1

[6] = target: T2, Amine oxidase [flavin-containing] A; experiment: Inhibition of human recombinant MAOA using p-tyramine as substrate incubated for 15 mins by fluorimetric method
[7] = Antioxidant activity assessed as AAPH free radical scavenging activity by measuring trolox equivalent by oxygen radical absorbance capacity method; assay type: functional
Method in brief: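 Oxygen radical absorbance capacity (ORAC) assay with trolox as the standard. Fluorescence was read on a plate reader with 485-P excitation and 520-P emission filters. Values are expressed as trolox equivalents, mean ± SEM (n = 5).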

[8] = target: Beta-secretase 1 (Homo sapiens) (UniProt P56817); experiment: Inhibition of human BACE1 at 10 uM using Rh-EVNLDAEFK-Quencher as substrate after 60 mins by FRET assay relative to control
Chain of Beta-secretase 1 (Homo sapiens) (P56817 whole entry): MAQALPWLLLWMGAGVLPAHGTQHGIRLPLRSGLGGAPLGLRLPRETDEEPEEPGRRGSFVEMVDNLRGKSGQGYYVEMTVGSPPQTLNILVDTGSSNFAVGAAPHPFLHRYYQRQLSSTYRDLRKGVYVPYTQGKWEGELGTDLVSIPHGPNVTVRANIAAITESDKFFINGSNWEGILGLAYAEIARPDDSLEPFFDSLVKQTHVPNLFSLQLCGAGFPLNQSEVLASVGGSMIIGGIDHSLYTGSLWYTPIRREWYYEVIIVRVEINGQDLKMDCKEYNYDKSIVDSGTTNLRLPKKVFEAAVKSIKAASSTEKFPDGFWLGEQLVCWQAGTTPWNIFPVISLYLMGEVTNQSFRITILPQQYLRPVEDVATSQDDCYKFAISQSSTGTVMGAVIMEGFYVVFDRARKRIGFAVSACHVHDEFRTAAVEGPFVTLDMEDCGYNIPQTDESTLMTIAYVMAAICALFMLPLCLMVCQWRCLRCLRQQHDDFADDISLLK
Method in brief: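 FRET-based assay on human recombinant BACE-1, run per the manufacturer's protocol; compounds tested at 10 μM, read as percent inhibition.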

[9] = Potentiation of rotenone/oligomycin A-induced mitochondrial oxidative stress in human SH-SY5Y cells at 0.1 to 3 uM after 24 hrs by MTT assay; assay type: ADME, cell-based
Method in brief: (§2)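 SH-SY5Y cells, passage <13, were seeded at 8x10^4/well for 2 days. Then co-incubated 24 h with compound (0.1, 0.3, 1, 3 µM) plus rotenone 30 µM/oligomycin A 10 µM in F-12/EMEM with 1% FBS; 0.1% DMSO vehicle and 10 nM melatonin control. MTT 0.5 mg/ml final, 2 h at 37 °C, formazan in DMSO read at 540 nm. Normalized to untreated control; triplicates of ≥3 cultures, mean ± SEM.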

SH-SY5Y = experiment: Neuroprotective activity against rotenone/oligomycin A-induced mitochondrial oxidative stress in human SH-SY5Y cells assessed as increase in cell viability at 0.3 uM after 24 hrs by MTT assay relative to control; assay type: functional
Method in brief: as §2

Acetylcholinesterase [10] = target: T4, Acetylcholinesterase; experiment: Inhibition of human recombinant AChE at 10 uM using acetylthiocholine iodide as substrate preincubated for 5 mins followed by substrate addition measured for 5 mins by Ellman's method relative to control
Method in brief: (§3)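 Spectrophotometric Ellman assay with recombinant human AChE or BuChE from human serum. Percent inhibition is given at a single concentration of 10 µM. Results are mean ± SEM, n = 5.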

Cholinesterase [11] = target: T3, Cholinesterase; experiment: Inhibition of human serum BuChE at 10 uM using butyrylthiocholine as substrate preincubated for 5 mins followed by substrate addition measured for 5 mins by Ellman's method relative to control
Method in brief: as §3

Neural stem cell [12] = experiment: (§4) Induction of differentiation of C57BL/6 mouse subgranular zone-derived neural stem cell into neuronal phenotype assessed as increase in level of MAP2 expressing cells in neurosphere at 10 uM preincubated for 7 days followed by cell attachment onto poly-L-lysine-coated coverslip in presence of serum and absence of exogenous growth factor for 3 days by DAPI staining-based florescence microscopy; assay type: functional
Method in brief: (§5)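 Adult (3-month) male C57BL/6 mouse SGZ dentate gyrus neural stem cells grown as neurospheres for 7 days with compound (10 µM). Then adhered on 100 μg/mL poly-L-lysine coverslips for 3 more days with serum, without exogenous growth factors, compound present. Immunocytochemistry for β-III-tubulin (TuJ) and MAP-2 with Alexa-fluor secondaries and DAPI nuclei, imaged by fluorescence microscopy, inner and distal neurosphere areas.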

Neural stem cell [13] = experiment: as §4, with “beta-3 tubulin” for “MAP2”; assay type: functional
Method in brief: as §5

Structure (SMILES)	IC50 [1]	inhibition at 100 µM [2]	IC50 (Cholinesterase [3])	IC50 (Acetylcholinesterase [4])	inhibition at 100 µM [5]	IC50 [6]	Activity [7]	inhibition [8]	Activity [9]	Activity (SH-SY5Y)	inhibition (Acetylcholinesterase [10])	inhibition (Cholinesterase [11])	Activity (Neural stem cell [12])	Activity (Neural stem cell [13])
COc1cccc(/C=C/C(=O)NCCC2CCN(Cc3ccccc3)CC2)c1	> 100 µM	45 to 55%	0.98 µM	0.75 µM										
COc1ccc(/C=C/C(=O)NCCC2CCN(Cc3ccccc3)CC2)cc1		45 to 55%	0.76 µM	0.49 µM	45 to 55%									
COc1ccc(/C=C/C(=O)Nc2ccc(CN(C)Cc3ccccc3)cc2)c(OC)c1	> 100 µM		> 10 µM	8.73 µM		> 100 µM	0.5 equiv							
COc1ccc(/C=C/C(=O)NCCC2CCN(Cc3ccccc3)CC2)cc1OC			0.69 µM	0.26 µM	45 to 55%	> 100 µM	0.4 equiv							
COc1cc(/C=C/C(=O)Nc2cccc(CN(C)Cc3ccccc3)c2)ccc1O	7.7 µM		5.89 µM	5.99 µM		4.5 µM	1.4 equiv	23 to 33%	Non-Toxic	30 - 35%				
O=C(/C=C/c1cccc(O)c1)NCCC1CCN(Cc2ccccc2)CC1	> 100 µM	45 to 55%	1.02 µM	1.12 µM			2.2 equiv							
CN(Cc1ccccc1)Cc1ccc(NC(=O)/C=C/c2ccc(O)cc2)cc1	29 µM					29.7 µM	1.8 equiv				46%	30%		
O=C(/C=C/c1ccc(O)c(O)c1)NCCC1CCN(Cc2ccccc2)CC1	6 µM		0.69 µM	1.75 µM		3.5 µM	1 equiv						Active	Active
COc1ccc(/C=C/C(=O)NCCC2CCN(Cc3ccccc3)CC2)c(OC)c1	> 100 µM		4.39 µM	0.63 µM		> 100 µM								
COc1cc(/C=C/C(=O)Nc2ccc(CN(C)Cc3ccccc3)cc2)ccc1O							1.5 equiv	23 to 33%			33%	45%		
COc1ccc(/C=C/C(=O)Nc2ccc(CN(C)Cc3ccccc3)cc2)cc1OC			> 10 µM	3.98 µM			0.4 equiv							
COc1cc(/C=C/C(=O)NCCC2CCN(Cc3ccccc3)CC2)ccc1O	13.1 µM		0.076 µM	0.39 µM		11.4 µM	1.8 equiv		Non-Toxic	30 - 35%				
O=C(/C=C/c1ccc(O)cc1)NCCC1CCN(Cc2ccccc2)CC1	> 100 µM		0.93 µM	1.01 µM		57.5 µM	1.7 equiv							
COc1cccc(/C=C/C(=O)Nc2ccc(CN(C)Cc3ccccc3)cc2)c1	> 100 µM			4.67 µM		> 100 µM	0.6 equiv	23 to 33%				35%		
COc1ccc(/C=C/C(=O)Nc2ccc(CN(C)Cc3ccccc3)cc2)cc1	> 100 µM			5.76 µM		> 100 µM		23 to 33%				25%		
O=C(/C=C/c1ccc(O)cc1O)NCCC1CCN(Cc2ccccc2)CC1	8.3 µM		0.26 µM	0.99 µM		5.5 µM	1.3 equiv							
CN(Cc1ccccc1)Cc1ccc(NC(=O)/C=C/c2cccc(O)c2)cc1		45 to 55%		3.49 µM	45 to 55%		3.2 equiv		Non-Toxic	30 - 35%		46%		
